Source: ChEMBL document CHEMBL5058577, “EUbOPEN Chemogenomics Library 2 (Multiplex)” (2022)

Test system: HEK-293T
Experiment: Multiplex assay against HEK293T
Assay type: toxicity, cell-based
Conditions: human
In short: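 Imaging took place on a CQ1 microscope at 37°C and 5% CO2 once compound had been added to live cells stained at seeding with Hoechst33342, BioTracker Green Microtubule Cytoskeleton Dye, MitoTracker Red and Annexin V Alexa Fluor 680. CellPathfinder machine-learning gating classed cells as Hoechst high-intensity objects or normal cells, classed normal cells as having healthy, pyknosed or fragmented nuclei, and classed pyknosed cells as mitotic or apoptotic. Tubulin, mitochondrial-mass and membrane-permeability phenotypes are per cents of the healthy-nucleus cells.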

[1] = 12 h, 1 µM, compound concentration 1 uM, replicate 1
[2] = 12 h, 1 µM, compound concentration 1 uM, replicate 2
[3] = 12 h, 10 µM, compound concentration 10 uM, replicate 1
[4] = 12 h, 10 µM, compound concentration 10 uM, replicate 2
[5] = 24 h, 1 µM, compound concentration 1 uM, replicate 1
[6] = 24 h, 1 µM, compound concentration 1 uM, replicate 2
[7] = 24 h, 10 µM, compound concentration 10 uM, replicate 1
[8] = 24 h, 10 µM, compound concentration 10 uM, replicate 2
[9] = 48 h, 1 µM, compound concentration 1 uM, replicate 1
[10] = 48 h, 1 µM, compound concentration 1 uM, replicate 2
[11] = 48 h, 10 µM, compound concentration 10 uM, replicate 1
[12] = 48 h, 10 µM, compound concentration 10 uM, replicate 2

For `O=C(NCC(=O)N1CC[C@H](N[C@H]2CC[C@@](O)(c3ccc(-c4ncccn4)cn3)CC2)C1)c1cccc(C(F)(F)F)c1` [PF-4136309], the “Population Apoptotic (%)” value [1] was 44%, the “Population Fragmented Nuclei (%)” value [1] was 6% and the “Population Healthy Nuclei (%)” value [1] was 80%. For the same compound, the “Population Hoechst High Intensity Objects (%)” value [1] was 4%, the “Population Membrane Permeable-Phenotype (%)” value [1] was 0% and the “Population Mitochondria Different-Phenotype (%)” value [1] was 41%. The “Population Mitotic Cells (%)” value [1] was 56%, the “Population Normal (%)” value [1] was 95% and the “Population Pyknosed Nuclei (%)” value [1] was 13%. For the same compound, the “Population Tubulin-Different-Phenotype (%)” value [1] was 32%, the “Total Cell Count” value [1] was 393 and the “Population Apoptotic (%)” value [2] was 34%. The “Population Fragmented Nuclei (%)” value [2] was 5%, the “Population Hoechst High Intensity Objects (%)” value [2] was 6% and the “Population Mitochondria Different-Phenotype (%)” value [2] was 56%. The “Population Mitotic Cells (%)” value [2] was 66%, the “Population Normal (%)” value [2] was 93% and the “Population Tubulin-Different-Phenotype (%)” value [2] was 15%. For the same compound, the “Total Cell Count” value [2] was 389, the “Population Apoptotic (%)” value [3] was 39% and the “Population Fragmented Nuclei (%)” value [3] was 7%. The “Population Healthy Nuclei (%)” value [3] was 76%, the “Population Hoechst High Intensity Objects (%)” value [3] was 7% and the “Population Membrane Permeable-Phenotype (%)” value [3] was 0%. The “Population Mitochondria Different-Phenotype (%)” value [3] was 53%, the “Population Mitotic Cells (%)” value [3] was 60% and the “Population Normal (%)” value [3] was 92%. The “Population Pyknosed Nuclei (%)” value [3] was 15%, the “Population Tubulin-Different-Phenotype (%)” value [3] was 55% and the “Total Cell Count” value [3] was 358. For the same compound, the “Population Apoptotic (%)” value [4] was 48%, the “Population Fragmented Nuclei (%)” value [4] was 3% and the “Population Healthy Nuclei (%)” value [4] was 81%. For the same compound, the “Population Hoechst High Intensity Objects (%)” value [4] was 6%, the “Population Mitochondria Different-Phenotype (%)” value [4] was 75% and the “Population Mitotic Cells (%)” value [4] was 51%. For the same compound, the “Population Normal (%)” value [4] was 93%, the “Population Pyknosed Nuclei (%)” value [4] was 14% and the “Population Tubulin-Different-Phenotype (%)” value [4] was 45%. The “Total Cell Count” value [4] was 295, the “Population Apoptotic (%)” value [5] was 25% and the “Population Fragmented Nuclei (%)” value [5] was 10%. For the same compound, the “Population Healthy Nuclei (%)” value [5] was 80%, the “Population Hoechst High Intensity Objects (%)” value [5] was 2% and the “Population Membrane Permeable-Phenotype (%)” value [5] was 0%. The “Population Mitochondria Different-Phenotype (%)” value [5] was 26%, the “Population Mitotic Cells (%)” value [5] was 74% and the “Population Normal (%)” value [5] was 97%. The “Population Pyknosed Nuclei (%)” value [5] was 9%, the “Population Tubulin-Different-Phenotype (%)” value [5] was 15% and the “Total Cell Count” value [5] was 561. The “Population Apoptotic (%)” value [6] was 39%, the “Population Fragmented Nuclei (%)” value [6] was 8% and the “Population Hoechst High Intensity Objects (%)” value [6] was 5%. The “Population Mitochondria Different-Phenotype (%)” value [6] was 31%, the “Population Mitotic Cells (%)” value [6] was 60% and the “Population Normal (%)” value [6] was 94%. For the same compound, the “Population Pyknosed Nuclei (%)” value [6] was 11%, the “Population Tubulin-Different-Phenotype (%)” value [6] was 13% and the “Total Cell Count” value [6] was 485. For the same compound, the “Population Apoptotic (%)” value [7] was 35%, the “Population Fragmented Nuclei (%)” value [7] was 10% and the “Population Healthy Nuclei (%)” value [7] was 73%. For the same compound, the “Population Hoechst High Intensity Objects (%)” value [7] was 7%, the “Population Membrane Permeable-Phenotype (%)” value [7] was 1% and the “Population Mitochondria Different-Phenotype (%)” value [7] was 39%. For the same compound, the “Population Mitotic Cells (%)” value [7] was 64%, the “Population Normal (%)” value [7] was 92% and the “Population Pyknosed Nuclei (%)” value [7] was 16%. The “Population Tubulin-Different-Phenotype (%)” value [7] was 36%, the “Total Cell Count” value [7] was 450 and the “Population Apoptotic (%)” value [8] was 57%. For the same compound, the “Population Fragmented Nuclei (%)” value [8] was 8%, the “Population Healthy Nuclei (%)” value [8] was 80% and the “Population Hoechst High Intensity Objects (%)” value [8] was 5%. For the same compound, the “Population Membrane Permeable-Phenotype (%)” value [8] was 0%, the “Population Mitochondria Different-Phenotype (%)” value [8] was 54% and the “Population Mitotic Cells (%)” value [8] was 42%. The “Population Normal (%)” value [8] was 94%, the “Population Pyknosed Nuclei (%)” value [8] was 11% and the “Population Tubulin-Different-Phenotype (%)” value [8] was 27%. The “Total Cell Count” value [8] was 384, the “Population Apoptotic (%)” value [9] was 18% and the “Population Fragmented Nuclei (%)” value [9] was 16%. For the same compound, the “Population Healthy Nuclei (%)” value [9] was 78%, the “Population Hoechst High Intensity Objects (%)” value [9] was 0% and the “Population Membrane Permeable-Phenotype (%)” value [9] was 1%. The “Population Mitochondria Different-Phenotype (%)” value [9] was 14%, the “Population Mitotic Cells (%)” value [9] was 81% and the “Population Normal (%)” value [9] was 99%. The “Population Pyknosed Nuclei (%)” value [9] was 4%, the “Population Tubulin-Different-Phenotype (%)” value [9] was 9% and the “Total Cell Count” value [9] was 1007. The “Population Apoptotic (%)” value [10] was 27%, the “Population Healthy Nuclei (%)” value [10] was 77% and the “Population Hoechst High Intensity Objects (%)” value [10] was 2%. The “Population Membrane Permeable-Phenotype (%)” value [10] was 0%, the “Population Mitochondria Different-Phenotype (%)” value [10] was 16% and the “Population Mitotic Cells (%)” value [10] was 72%. The “Population Normal (%)” value [10] was 97%, the “Population Pyknosed Nuclei (%)” value [10] was 5% and the “Population Tubulin-Different-Phenotype (%)” value [10] was 11%. For the same compound, the “Total Cell Count” value [10] was 907, the “Population Apoptotic (%)” value [11] was 31% and the “Population Fragmented Nuclei (%)” value [11] was 13%. For the same compound, the “Population Healthy Nuclei (%)” value [11] was 75%, the “Population Hoechst High Intensity Objects (%)” value [11] was 5% and the “Population Membrane Permeable-Phenotype (%)” value [11] was 0%. For the same compound, the “Population Mitochondria Different-Phenotype (%)” value [11] was 34%, the “Population Mitotic Cells (%)” value [11] was 68% and the “Population Normal (%)” value [11] was 94%. The “Population Pyknosed Nuclei (%)” value [11] was 11%, the “Population Tubulin-Different-Phenotype (%)” value [11] was 23% and the “Total Cell Count” value [11] was 636. The “Population Apoptotic (%)” value [12] was 43%, the “Population Fragmented Nuclei (%)” value [12] was 11% and the “Population Healthy Nuclei (%)” value [12] was 79%. The “Population Hoechst High Intensity Objects (%)” value [12] was 4%, the “Population Mitochondria Different-Phenotype (%)” value [12] was 46% and the “Population Mitotic Cells (%)” value [12] was 56%. For the same compound, the “Population Normal (%)” value [12] was 95%, the “Population Pyknosed Nuclei (%)” value [12] was 8% and the “Population Tubulin-Different-Phenotype (%)” value [12] was 30%. For the same compound, the “Total Cell Count” value [12] was 468.
